Assay [1] in a line: Cytotoxic activity against mouse 32D Bcr-abl negative cells.
A short description of assay [2]: Cytotoxic activity against mouse 32D cells transfected with p210 Bcr-abl. It is filed as cell-based.
Assay [3] deals with Tyrosine-protein kinase ABL1 (Homo sapiens) (UniProt P00519). Briefly: Displacement of abl from GNF2 resin using affinity chromatography at 1000 uM by competition binding assay.
For assay [4] the target is unchanged. Briefly: Binding affinity to dephosphorylated human recombinant abl. An outline of the steps:
(§1)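 Recombinant human abl (1 μg), either Src-phosphorylated or tyrosine phosphatase-treated, incubated 1 h at 4 °C with immobilized GNF-3 resin; after five washes bound protein eluted by boiling in Laemmli buffer and detected by SDS-PAGE/anti-abl immunoblot. Immobilized methyl analogue used as control matrix.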

For assay [5] the target is unchanged. Briefly: Binding affinity to phosphorylated human recombinant abl. An outline of the steps:
as §1

Molecules are shown by their SMILES. The source made the active and inactive calls. No cut-off for these calls is given here.

Tyrosine-protein kinase ABL1 (Homo sapiens), sequence (P00519 whole entry): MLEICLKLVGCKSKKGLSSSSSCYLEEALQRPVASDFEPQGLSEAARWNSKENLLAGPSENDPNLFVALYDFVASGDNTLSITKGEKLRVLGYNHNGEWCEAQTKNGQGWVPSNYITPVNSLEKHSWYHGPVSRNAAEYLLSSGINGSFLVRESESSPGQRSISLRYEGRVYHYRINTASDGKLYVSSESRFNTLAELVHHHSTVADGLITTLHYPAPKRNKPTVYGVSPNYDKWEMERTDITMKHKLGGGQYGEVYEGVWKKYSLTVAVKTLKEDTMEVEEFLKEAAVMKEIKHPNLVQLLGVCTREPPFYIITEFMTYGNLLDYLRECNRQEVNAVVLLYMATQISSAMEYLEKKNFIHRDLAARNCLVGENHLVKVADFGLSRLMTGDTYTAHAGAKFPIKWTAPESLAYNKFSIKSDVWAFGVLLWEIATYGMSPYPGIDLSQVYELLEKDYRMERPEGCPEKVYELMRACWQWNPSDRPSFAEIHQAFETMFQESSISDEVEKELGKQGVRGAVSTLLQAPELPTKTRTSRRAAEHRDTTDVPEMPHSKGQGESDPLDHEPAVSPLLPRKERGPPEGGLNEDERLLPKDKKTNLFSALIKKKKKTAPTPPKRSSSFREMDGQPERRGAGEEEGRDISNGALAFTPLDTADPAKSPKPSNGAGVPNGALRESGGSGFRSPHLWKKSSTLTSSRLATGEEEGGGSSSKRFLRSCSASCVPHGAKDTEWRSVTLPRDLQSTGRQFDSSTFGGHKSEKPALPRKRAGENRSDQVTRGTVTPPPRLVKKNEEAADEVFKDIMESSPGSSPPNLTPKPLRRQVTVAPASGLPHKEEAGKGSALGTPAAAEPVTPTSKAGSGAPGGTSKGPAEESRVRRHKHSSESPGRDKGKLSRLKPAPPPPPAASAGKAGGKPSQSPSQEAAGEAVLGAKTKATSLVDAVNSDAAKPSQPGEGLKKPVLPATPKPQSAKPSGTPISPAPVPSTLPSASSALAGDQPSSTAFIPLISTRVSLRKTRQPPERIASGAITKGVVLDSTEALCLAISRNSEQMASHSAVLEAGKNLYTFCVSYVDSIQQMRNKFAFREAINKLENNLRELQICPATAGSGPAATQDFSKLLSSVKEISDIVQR

Turning to `FC(F)(F)Oc1ccc(Nc2cc(NCCN3CCOCC3)ncn2)cc1`, the results for the IC50 in assay [1] and in assay [2] were greater than 40000 nM and 400 nM, respectively.
Consider `Nc1ncnc2c1ncn2[C@@H]1O[C@H](COP(=O)(O)OP(=O)(O)OP(=O)(O)O)[C@@H](O)[C@H]1O`, for which the outcome in assay [3] was Active.
As for `NCCOCCOCCOCCOCCOCCNC(=O)c1cccc(-c2cc(Nc3ccc(OC(F)(F)F)cc3)ncn2)c1`, the outcome in assay [4] and in assay [5] was Active.

The values are drawn from ChEMBL document CHEMBL1240306, “Allosteric inhibitors of Bcr-abl-dependent cell proliferation” (Nat Chem Biol, 2006).
